Source: ChEMBL document CHEMBL1121840, “Synthesis and antiinflammatory activity of 2,2'-diaminobiphenyl derivatives” (J Med Chem, 1981)

Experiments:
[1] = tested on: Rattus norvegicus; experiment: Compound was tested for antiinflammatory activity in rats by adjuvant arthritis test after peroral administration of 50 mg/kg dose; no significant effect; format: functional, organism-based; set-up: dose 50 mg/kg
[2] = tested on: Rattus norvegicus; experiment: Compound was tested for antiinflammatory activity in rats by carrageenam edema test after peroral administration of 200 mg/kg dose; format: functional; details: route oral
Method in brief: (§1)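 CD-COBS rats, both sexes. The drug was given orally as a suspension in 1% acacia gum (10 mL/kg), then carrageenan foot edema was induced per Winter et al. Read-out was % inhibition of edema; N = 5 rats per group; Dunnet's test. "No significant effect" means inhibition below 15%.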

[3] = tested on: Rattus norvegicus; experiment: Compound was tested for antiinflammatory activity in rats by adjuvant arthritis test after peroral administration of 50 mg/kg dose; format: functional; details: route oral
[4] = tested on: Rattus norvegicus; experiment: Compound was tested for antiinflammatory activity in rats by carrageenam edema test after peroral administration of 200 mg/kg dose; no significant effect; format: functional, organism-based; set-up: dose 200 mg/kg; method in brief: as §1
[5] = tested on: Rattus norvegicus; experiment: Compound was tested for antiinflammatory activity in Rat by carrageenam edema test after peroral administration of 200 mg/kg dose; format: functional; details: route oral; method in brief: as §1
[6] = tested on: Rattus norvegicus; experiment: Compound was tested for antiinflammatory activity in rat by adjuvant arthritis test after peroral administration of 50 mg/kg dose; no significant effect; format: functional, organism-based; set-up: dose 50 mg/kg
[7] = tested on: Rattus norvegicus; experiment: Compound was tested for antiinflammatory activity in rats by carrageenam induced pleurisy test at dose of 200 mg/kg, po,% reduction in leucocytes; format: functional
Method in brief: (§2)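 Rats were dosed orally (1% acacia gum suspension) at 48, 24 and 1 h before intrapleural carrageenan, per Di Rosa et al. Pleural exudate was assessed 6 h later as % reduction in volume and in leucocytes; N = 8 rats per group; Dunnet's test.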

[8] = tested on: Rattus norvegicus; experiment: Compound was tested for antiinflammatory activity in rats by carrageenam induced pleurisy test at dose of 200 mg/kg, po; format: functional; method in brief: as §2
[9] = tested on: Mus musculus; experiment: Compound was tested for analgesic activity in mice by phenylquinone writhing test at dose of 200 mg/kg, po; format: functional
Method in brief: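 Female mice received the drug orally in 1% acacia gum suspension (20 mL/kg) 1 h before i.p. 0.2 mL of 0.2% phenylquinone. Animals were caged individually and abdominal contractions counted over 20 min after injection; N = 4 mice per group; Dunnet's test.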

[10] = Compound was tested for lethal dose in mice after oral administration; format: ADME, organism-based; details: mouse, in vivo
Method in brief: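 CD1 mice of both sexes given single oral dose of compound suspended in 1% acacia gum (20 mL/kg); LD50 calculated by probit method.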

[11] = tested on: Rattus norvegicus; experiment: Compound was tested for antiinflammatory activity in rats adjuvant arthritis test after peroral administration of 50 mg/kg dose; format: functional; details: route oral
[12] = tested on: Rattus norvegicus; experiment: Compound was tested for antiinflammatory activity in rat by carrageenam edema test after peroral administration of 200 mg/kg dose; format: functional; details: route oral; method in brief: as §1
[13] = tested on: Rattus norvegicus; experiment: Compound was tested for antiinflammatory activity in rat by adjuvant arthritis test after peroral administration of 50 mg/kg dose; format: functional; details: route oral
[14] = tested on: Rattus norvegicus; experiment: Compound was tested for antiinflammatory activity in rat by carrageenam edema test after peroral administration of 200 mg/kg dose; no significant effect; format: functional, organism-based; set-up: dose 200 mg/kg; method in brief: as §1

Compound | inhibition [1] | inhibition in vivo at 200 mg/kg [2] | inhibition in vivo at 50 mg/kg [3] | further results
CCN(CC)CCNc1ccccc1-c1ccccc1NC(=O)Cc1ccc(N)cc1 | No significant effect | 33% |  | 
CN(C)CCCNc1ccccc1-c1ccccc1NC(=O)Cc1ccc(Cl)cc1 |  |  | 30% | inhibition [4]: No significant effect
Nc1ccccc1-c1ccccc1NC(=O)Cc1ccc(O)cc1 | No significant effect | 37% |  | 
CNc1ccccc1-c1ccccc1NC(=O)Cc1ccc([N+](=O)[O-])cc1 |  |  | 16% | inhibition [4]: No significant effect
CC(=O)Oc1ccccc1C(=O)O [ASPIRIN] |  | 40% | 32% | 
CCCNc1ccccc1-c1ccccc1NC(=O)Cc1ccc(Cl)cc1 | No significant effect | 33% |  | 
CCN(CC)CCCNc1ccccc1-c1ccccc1NC(=O)Cc1ccc([N+](=O)[O-])cc1 |  |  | 16% | inhibition [4]: No significant effect
CNc1ccccc1-c1ccccc1NC(=O)Cc1ccc(O)cc1 | No significant effect | 17% |  | 
CN(C)CCNc1ccccc1-c1ccccc1NC(=O)Cc1ccc([N+](=O)[O-])cc1 |  |  |  | inhibition in vivo at 200 mg/kg [5]: 54%; inhibition [6]: No significant effect
COc1ccc(CC(=O)Nc2ccccc2-c2ccccc2NCCN(C)C)cc1 | No significant effect | 65% |  | 
CCN(CC)CCNc1ccccc1-c1ccccc1NC(=O)Cc1ccc([N+](=O)[O-])cc1 |  |  |  | Reduction [7]: 35%; Reduction [8]: 48%; inhibition in vivo at 200 mg/kg [9]: 34%; LD50 [10]: 1130 mg/kg; inhibition in vivo at 50 mg/kg [11]: 33%; inhibition in vivo at 200 mg/kg [12]: 54%
CN(C)CCNc1ccccc1-c1ccccc1NC(=O)Cc1ccc(N)cc1 | No significant effect | 16% |  | 
CCNc1ccccc1-c1ccccc1NC(=O)Cc1ccc(O)cc1 | No significant effect | 45% |  | 
CCCCC1C(=O)N(c2ccccc2)N(c2ccccc2)C1=O [PHENYLBUTAZONE] |  | 42% |  | Reduction [7]: 35%; Reduction [8]: 43%; inhibition in vivo at 200 mg/kg [9]: 45%; LD50 [10]: 650 mg/kg; inhibition in vivo at 50 mg/kg [11]: 66%
CCN(CC)CCCNc1ccccc1-c1ccccc1NC(=O)Cc1ccc(Cl)cc1 |  |  | 29% | inhibition [4]: No significant effect
CNc1ccccc1-c1ccccc1NC(=O)Cc1ccc(OC)cc1 |  | 20% | 22% | 
CCN(CC)CCNc1ccccc1-c1ccccc1NC(=O)Cc1ccccc1 |  |  |  | inhibition in vivo at 200 mg/kg [12]: 17%; inhibition [6]: No significant effect
CN(C)CCCNc1ccccc1-c1ccccc1NC(=O)Cc1ccc([N+](=O)[O-])cc1 |  |  |  | inhibition in vivo at 50 mg/kg [13]: 24%; inhibition [14]: No significant effect
CCNc1ccccc1-c1ccccc1NC(=O)Cc1ccccc1 | No significant effect | 30% |  | 
COc1ccc(CC(=O)Nc2ccccc2-c2ccccc2NCCCN(C)C)cc1 | No significant effect | 16% |  | 
